{"source": "ChEMBL document CHEMBL1124007", "about": "“Synthesis and structure-activity relationships of a new series of antiarrhythmic agents: monobasic derivatives of disobutamide” (1988)", "key": {"[1]": {"target": "T1, Muscarinic acetylcholine receptor (Rattus norvegicus) (UniProt P08482+P08483+P08485+P08911+P10980)", "test": "(§1) Ratio of Muscarinic acetylcholine receptor affinity (IC50) of test compound to that of disopyramide", "type": "protein assay", "how_it_was_run": "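Muscarinic receptor binding by displacement of [³H]QNB, test compound at three to six concentrations in triplicate. IC50 from log probit analysis. Value expressed as IC50(test)/IC50(disopyramide).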"}, "Canis familiaris [2]": {"system": "Canis familiaris", "test": "Myocardial depression determined by monitoring the maximum rate of rise of left ventricular pressure in dog at 10 mg/kg dose", "type": "functional, Canis lupus familiaris, Heart left ventricle"}, "Canis familiaris [3]": {"species": "Canis familiaris", "test": "Mean effective dose required to suppress ventricular ectopic rate in dog greater than or equal to 25% for a minimum duration of 10 min", "type": "functional", "details": "Canis lupus familiaris, Cardiac ventricle, read-out: MED"}, "[4]": {"target": "T1, Muscarinic acetylcholine receptor (Rattus norvegicus)", "test": "Ratio of Muscarinic acetylcholine receptor affinity (IC50) of test compound to that of disopyramide; 1/6", "type": "protein assay"}, "[5]": {"target": "T1, Muscarinic acetylcholine receptor (Rattus norvegicus)", "test": "Ratio of Muscarinic acetylcholine receptor affinity (IC50) of test compound to that of disopyramide; 1/2", "type": "protein assay"}, "[6]": {"target": "T1, Muscarinic acetylcholine receptor (Rattus norvegicus)", "test": "as §1", "type": "protein assay", "remark": "listed apart in the source"}, "Canis familiaris [7]": {"species": "Canis familiaris", "test": "Mean effective dose required to suppress ventricular ectopic rate in dog greater than or equal to 25% for a minimum duration of 10 min; Side effects", "type": "functional, organism-based", "details": "Canis lupus familiaris; Cardiac ventricle"}, "[8]": {"target": "T1, Muscarinic acetylcholine receptor (Rattus norvegicus)", "test": "Ratio of Muscarinic acetylcholine receptor affinity (IC50) of test compound to that of disopyramide; 1/4", "type": "protein assay"}, "Canis familiaris [9]": {"system": "Canis familiaris", "test": "Myocardial depression determined by monitoring the maximum rate of rise of left ventricular pressure in dog at 3 mg/kg dose", "type": "functional, Canis lupus familiaris, Heart left ventricle", "how_it_was_run": "(§2)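 Closed-chest anesthetized dogs given compound intravenously at the stated dose; myocardial depression taken as percent decrease in maximum rate of rise of left ventricular pressure (max dP/dt), mean ± standard error of the mean over the dogs tested. ≤25% depression at the mean effective antiarrhythmic dose was deemed acceptable.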"}, "[10]": {"target": "T1, Muscarinic acetylcholine receptor (Rattus norvegicus)", "test": "Ratio of Muscarinic acetylcholine receptor affinity (IC50) of test compound to that of disopyramide; 1/16", "type": "protein assay"}, "Canis familiaris [11]": {"species": "Canis familiaris", "test": "Mean effective dose required to suppress ventricular ectopic rate in dog greater than or equal to 25% for a minimum duration of 10 min; Lethal", "type": "functional", "details": "Canis lupus familiaris, Cardiac ventricle, read-out: MED"}, "Canis familiaris [12]": {"system": "Canis familiaris", "test": "Myocardial depression determined by monitoring the maximum rate of rise of left ventricular pressure in dog at 9 mg/kg dose", "type": "functional, Canis lupus familiaris, Heart left ventricle", "how_it_was_run": "as §2"}, "[13]": {"target": "T1, Muscarinic acetylcholine receptor (Rattus norvegicus)", "test": "Ratio of Muscarinic acetylcholine receptor affinity (IC50) of test compound to that of disopyramide; 1/24", "type": "protein assay"}}}
{"smiles": "CC(C)N(CCC(C(N)=O)(c1ccccc1)c1ccccn1)C(C)C", "note": "(centres undefined) [DISOPYRAMIDE]", "values": [{"measurement": "Ratio", "setting": "[1]", "result": 1}, {"measurement": "Decrease", "setting": "Canis familiaris [2]", "result": 56, "unit": "%"}, {"measurement": "minimal effective dose", "setting": "Canis familiaris [3]", "result": 10, "unit": "mg/kg"}]}
{"smiles": "CC(C)N(CCC1(c2ccccc2)CC2CCCCN2C1=O)C(C)C.Cl", "note": "(centres undefined)", "values": [{"measurement": "Ratio", "setting": "[4]", "result": 0.167}, {"measurement": "minimal effective dose", "setting": "Canis familiaris [3]", "result": 10, "unit": "mg/kg"}]}
{"smiles": "CC(C)N(CCC1(c2ccccc2Cl)CC2CCCCN2C1=O)C(C)C", "note": "(centres undefined)", "values": [{"measurement": "Ratio", "setting": "[5]", "result": 0.5}, {"measurement": "Ratio", "setting": "[6]", "result": 1}, {"measurement": "MED", "setting": "Canis familiaris [7]", "result": "Side effects"}, {"measurement": "minimal effective dose", "setting": "Canis familiaris [3]", "result": 3.5, "unit": "mg/kg"}]}
{"smiles": "CC(C)N(CCC(CCC1CCCCN1)(C(N)=O)c1ccccc1Cl)C(C)C", "note": "(centres undefined)", "values": [{"measurement": "Ratio", "setting": "[8]", "result": 0.25}, {"measurement": "minimal effective dose", "setting": "Canis familiaris [3]", "result": 12.5, "unit": "mg/kg"}]}
{"smiles": "CC(C)N(CCC1(c2ccc(-c3ccccc3)cc2)CC2CCCCN2C1=O)C(C)C", "note": "(centres undefined)", "values": [{"measurement": "Decrease", "setting": "Canis familiaris [9]", "result": 35, "unit": "%"}, {"measurement": "Ratio", "setting": "[10]", "result": 0.0625}, {"measurement": "minimal effective dose", "setting": "Canis familiaris [3]", "result": 3, "unit": "mg/kg"}]}
{"smiles": "CC(C)N(CCC(CCN1CCCCC1)(C(N)=O)c1ccccc1Cl)C(=O)c1ccccc1", "note": "(centres undefined)", "values": [{"measurement": "minimal effective dose", "setting": "Canis familiaris [11]", "result": 5, "unit": "mg/kg"}, {"measurement": "minimal effective dose", "setting": "Canis familiaris [3]", "result": 2, "unit": "mg/kg"}]}
{"smiles": "CC(=O)N(CCC(CCN1CCCCC1)(C(N)=O)c1ccccc1Cl)C(C)C", "note": "(centres undefined) [BIDISOMIDE]", "values": [{"measurement": "Decrease", "setting": "Canis familiaris [12]", "result": 20, "unit": "%"}, {"measurement": "minimal effective dose", "setting": "Canis familiaris [3]", "result": 9, "unit": "mg/kg"}, {"measurement": "Ratio", "setting": "[13]", "result": 0.0417}]}
